High-throughput results (PubChem)
TRPC4 inh: inhibitors of mouse TRPC4 channel, primary screen, Fluo4 calcium, HEK293 TRPC4beta/mu-opioid cells; DAMGO-evoked Fluo4 calcium flux; active compounds read low; B-score at 10 µM; 300,000 compounds, 0.39% hits; AID 2247, 2010;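 active = B-score over 3 SD under the library average, no early fluorescence shift, positive overall ratio signal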
Target sequence (Q9QUQ5 whole entry, looked up): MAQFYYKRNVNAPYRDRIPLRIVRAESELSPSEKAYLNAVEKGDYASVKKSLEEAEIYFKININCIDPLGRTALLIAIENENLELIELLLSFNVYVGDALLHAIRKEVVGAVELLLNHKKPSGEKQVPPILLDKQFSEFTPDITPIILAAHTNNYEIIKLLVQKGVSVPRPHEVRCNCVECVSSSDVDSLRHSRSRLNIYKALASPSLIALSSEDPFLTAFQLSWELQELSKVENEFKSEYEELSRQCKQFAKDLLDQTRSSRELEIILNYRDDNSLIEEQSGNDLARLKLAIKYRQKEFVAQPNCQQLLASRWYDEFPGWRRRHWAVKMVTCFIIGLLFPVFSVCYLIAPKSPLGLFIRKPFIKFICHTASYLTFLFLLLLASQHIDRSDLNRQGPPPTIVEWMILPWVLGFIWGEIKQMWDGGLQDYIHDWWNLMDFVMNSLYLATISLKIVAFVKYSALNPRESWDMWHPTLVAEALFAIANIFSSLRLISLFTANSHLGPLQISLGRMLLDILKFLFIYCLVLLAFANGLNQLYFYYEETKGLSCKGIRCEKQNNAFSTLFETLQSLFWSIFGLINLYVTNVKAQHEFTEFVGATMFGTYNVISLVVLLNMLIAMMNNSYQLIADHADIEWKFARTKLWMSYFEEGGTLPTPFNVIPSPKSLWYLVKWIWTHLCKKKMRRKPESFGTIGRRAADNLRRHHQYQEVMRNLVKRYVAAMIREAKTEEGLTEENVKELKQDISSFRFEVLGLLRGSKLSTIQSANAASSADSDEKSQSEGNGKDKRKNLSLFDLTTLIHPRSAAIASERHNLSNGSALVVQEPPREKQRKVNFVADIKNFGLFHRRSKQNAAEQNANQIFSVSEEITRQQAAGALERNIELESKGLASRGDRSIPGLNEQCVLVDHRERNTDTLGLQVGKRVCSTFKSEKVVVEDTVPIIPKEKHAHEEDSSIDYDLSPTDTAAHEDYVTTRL
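Material: HEK293 cells with stable TRPC4beta plus mu-opioid receptor expression; probe or stimulus: DAMGO in two steps, submaximal then maximal; technique: Fluo4 calcium fluorescence by kinetic imaging, 5 s 1 Hz baseline; measure: integrated fluorescence ratio relative to baseline, converted to per-well B score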
TRPC6 activator: mouse TRPC6 channel activators, primary screen, cell-based, HEK293, membrane potential dye; B-score at 10 µM; HEK293-TRPC6 membrane potential dye fluorescence; active compounds read high; 310,000 compounds, 0.13% hits; AID 2550, 2010; Short transient receptor potential channel 6 (Mus musculus), Q61143;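 active = B-score of the integrated fluorescence ratio above library mean plus 3 SD, and starting fluorescence ratio within library mean plus 5 SD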;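 note: higher score means more depolarization so channel activation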
TRPC4 agonist: activators of mouse TRPC4 channel, primary screen, Fluo4 calcium, HEK293 TRPC4beta/mu-opioid cells; Fluo4 calcium fluorescence; active compounds read high; B-score at 10 µM; 310,000 compounds, 0.49% hits; AID 2237, 2010;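 active = B-score above 5 SD of library B-scores, and initial fluorescence ratio not above library mean plus 5 SD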;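 note: positive B-score marks a calcium rise read as TRPC4 activation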
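Incubation: 45 min room-temperature Fluo4 loading, 110 s read / System: HEK293 cells stably co-expressing mouse TRPC4beta and mu-opioid receptor / Signal: Fluo4 fluorescence, kinetic / Control set: buffer (low) and maximal DAMGO (high) / Measure: integrated baseline-normalised fluorescence ratio, converted to per-well B score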
TRPC6 inhibitor: mouse TRPC6 channel inhibitors, primary screen, cell-based, HEK293, membrane potential dye; 310,000 compounds, 1.1% hits; B-score at 10 µM; ACh-evoked depolarization; active compounds read low; Short transient receptor potential channel 6 (Mus musculus), Q61143;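 active = B-score under library mean minus 3 SD, initial fluorescence not abnormally high, positive integrated signal ratio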;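 note: B-score derived from integrated fluorescence ratio over the kinetic read; more negative B-score means stronger inhibition of depolarization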
TRPC4 PAM: positive allosteric modulators of TRPC4, primary screen, cell-based, mouse TRPC4beta, HEK293 mu-opioid, Fluo-4 calcium; Short transient receptor potential channel 4 (Mus musculus), Q9QUQ5; DAMGO EC20, Fluo-4 Ca2+ flux; active compounds read high; B-score at 10 µM; 310,000 compounds, 0.42% hits;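 active = B-score of calcium response area above 5 SD of library B-scores, with initial fluorescence ratio within 5 SD of library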;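 note: B-score of integrated fluorescence ratio over time as area under calcium response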
* marks the source's active call; other numbers are inactive results; i = inactive. In the library only some 2.3% were active in any assay of this set; here they are far more common.

SMILES	TRPC4 inh	TRPC6 activator	TRPC4 agonist	TRPC6 inhibitor	TRPC4 PAM
Clc1ccc(-c2c[n+]3c(n2-c2ccccc2)SCC3)cc1	i	i	i	i	i
O=C(OCc1ccccn1)c1ccc(COc2ccc3ccccc3c2)o1	i	i	i	i	i
CCN(CC)CCSc1nc(O)c(C(C)C)c(=O)[nH]1	i	i	80*	i	12*
O=C(Nc1nc2c(s1)CN(Cc1ccccc1)CC2)c1c(F)cccc1F	i	i	i	i	17*
Cc1ccc(C)c(-n2cc(CNCCCn3cccn3)c(-c3ccccc3)n2)c1	i	i	205*	i	i
O=C(Nc1ccc(N2CCOCC2)cc1)c1ccc(COc2ccccc2)cc1	i	i	i	i	i
O=C(Nc1ccc(S(=O)(=O)Nc2nccs2)cc1)c1c(F)c(F)c(F)c(F)c1F	i	i	i	i	i
O=C(Nc1ccc(Cl)c([N+](=O)[O-])c1)c1cnccn1	i	i	i	i	21*
CCCCc1c(C)c(C#N)c2nc3ccccc3n2c1NCCN(C)C	i	i	i	i	i
COc1ccc(S(=O)(=O)Nc2c(C)n(C)n(-c3ccccc3)c2=O)cc1C(=O)O	i	i	i	i	i
COC(=O)C1CCN(Cc2cn(-c3ccccc3)nc2-c2ccc3c(c2)OCO3)CC1	i	i	83*	i	i
N#CCc1ccc(OC(=O)c2ccncc2)cc1	i	i	i	i	i
COC(=O)C1=C(C)N(Cc2ccccc2)C(=S)N[C@H]1c1ccccc1	-6*	i	i	i	i
N=c1ccn(Cc2ccc(Cl)c(Cl)c2)cc1	i	i	61*	i	i
CCN1C(=NCCc2ccccn2)N[C@@H](c2cccc(F)c2)C(C(=O)OC)=C1C	i	i	i	i	i
CN(CCOc1ccccc1)CC(O)COCc1ccccc1F (stereo not given)	i	i	i	i	i
Cc1cc(C)n2nc(-c3ccc(Cl)cc3)cc2n1	i	i	i	i	i
Cc1nn(-c2nnc(NC3CCCCC3)nn2)c(C)c1Br	i	i	i	i	i
Cc1cccc(OCC(=O)Nc2cc(S(=O)(=O)N3CCCCC3)ccc2N2CCN(C)CC2)c1	i	i	i	i	11*
CC(C)NC(=O)c1sc(=S)n2c1[nH]c(=O)c1ccc(C(=O)NCCc3ccc(Cl)cc3)cc12	i	i	i	i	i
CN1CCN(c2ccc(NC(=O)c3ccc(-c4ccc(Br)cc4)o3)cc2)CC1	-7*	i	48*	i	i
Cc1ccc(C)n1-c1ncc(Br)cn1	i	i	i	i	21*
CCN1CCN(C(=O)c2cc(-c3ccc(Cl)s3)nc3ccccc23)CC1	i	i	i	i	18*
CCCc1nc(NCc2ccccc2)c(C#N)c2c1CCCC2	i	i	i	i	i
Cc1ccc(OCCCc2c(C)n[nH]c2C)cc1	i	i	i	i	i
SMILES	TRPC4 inh	TRPC6 activator	TRPC4 agonist	TRPC6 inhibitor	TRPC4 PAM
COc1ccccc1C(CNC(=O)c1cccc(S(=O)(=O)NCc2ccccc2)c1)N(C)C (stereo not given)	i	i	i	i	i
CCCN1CCN(C(c2cc3cc4c(cc3[nH]c2=O)OCO4)c2nnnn2C(C)(C)C)CC1 (stereo not given)	i	i	i	i	i
Cc1cc(N2CCN(c3nc(-c4ccccc4)cs3)CC2)c2ccccc2n1	i	i	i	i	i
Cc1c(Cl)cccc1NC(=S)NCC(c1cccnc1)N(C)C (stereo not given)	i	i	85*	i	i
CN(C)c1cccc(/C=C(\C#N)c2ccccc2)c1	i	i	i	i	i
COc1c(Cl)cc(Cl)cc1CNc1ccc(S(N)(=O)=O)cc1	i	i	i	i	i
C=Cc1ncc(OC)c2c1[nH]c1ccccc12	i	i	i	i	i
CC1(C)CC2CC(C)(CN2C(=O)c2cc(-c3ccc(O)cc3)on2)C1 (stereo not given)	-6*	i	i	i	i
CCCN(CCC)CCCOC(=O)c1ccc(Cl)cc1Cl	i	i	i	i	i
NS(=O)(=O)c1ccc(CCNCc2ccccc2OCc2ccc(F)cc2)cc1	-6*	i	i	i	i
O=[N+]([O-])c1ccc(CN2CCN(c3nc4ccccc4s3)CC2)cc1	i	i	i	i	19*
COc1ccc(N2CCN(S(=O)(=O)CCNC(=O)COc3ccc(Cl)cc3)CC2)cc1	i	i	i	i	i
O=C(c1ccccc1F)N1CCN(c2ccc([N+](=O)[O-])cc2-n2cccc2)CC1	i	i	i	i	18*
COc1ccc(CN2CCC(n3nccc3NC(=O)CCc3ccccc3)CC2)c(C)c1C	i	i	82*	i	i
CCOc1ccc(C(CC(=O)O)NS(=O)(=O)c2ccc(C)cc2)cc1OC (stereo not given)	i	i	i	i	i
CC1CCN(CCOCCOc2ccccc2-c2ccccc2)CC1	-6*	i	i	i	i
CCN1CCN(c2ccc(S(=O)(=O)N3CCCCC3)cc2NC(=O)COc2ccc(F)cc2Cl)CC1	i	i	i	i	12*
CCCCn1c(SCC(=O)N2c3ccccc3Sc3ccccc32)nc2c1c(=O)n(C)c(=O)n2C	i	i	i	i	117*
O=C(CSc1ncn[nH]1)Nc1ccc(OCc2ccccc2)cc1	i	i	i	i	i
O=C1N=c2ccccc2=C1c1sc(=S)n(NC(=O)c2ccccc2)c1O	i	i	i	i	i
O=c1c(C=NCCN2CCNCC2)c(-c2ccccc2)[nH]n1-c1ccc([N+](=O)[O-])cc1	i	i	i	-6.6*	i
